Results on four compounds are retold here after ChEMBL document CHEMBL3393056, “Identification of nicotinamide phosphoribosyltransferase (NAMPT) inhibitors with no evidence of CYP3A4 time-dependent inhibition and improved aqueous solubility” (Bioorg Med Chem Lett, 2015).

Data set [1] is described as follows: Oral bioavailability in rat at 5 mg/kg. To be noted: in vivo. Type of data set: ADME, organism-based. The method, boiled down: (§1)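 Male Sprague Dawley rats and male beagle dogs were dosed IV at 1 mg/kg or orally at 5 mg/kg. Plasma concentration–time profiles were followed. Each time point is the mean from three separate animals.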
Data set [2] is described as follows: Half life in rat at 1 mg/kg, iv. Type of data set: ADME, organism-based. To be noted: in vivo. The arrangement: dose 1 mg/kg, route intravenous. The method in brief: as §1
Data set [3] is described as follows: Cmax in rat at 5 mg/kg, po. Type of data set: ADME, organism-based. The arrangement: dose 5 mg/kg, route oral. To be noted: in vivo. The method in brief:
as §1

The nature of data set [4]: Clearance in rat at 1 mg/kg, iv. The conditions noted are these: in vivo. The arrangement: dose 1 mg/kg, route intravenous. In kind it is ADME, organism-based. The method, boiled down:
as §1

Data set [5] in a line: Volume of distribution at steady state in rat at 1 mg/kg, iv. In kind it is ADME, organism-based. The arrangement: dose 1 mg/kg, route intravenous. To be noted: in vivo, read-out: Vdss. The method, boiled down: as §1
A short description of data set [6]: AUC in rat at 5 mg/kg, po. Type of data set: ADME, organism-based. The arrangement: dose 5 mg/kg, route oral. To be noted: plasma. The method in brief: as §1
Data set [7] can be described thus: AUC in dog at 5 mg/kg, po. In kind it is ADME, organism-based, Canis lupus familiaris. The arrangement: dose 5 mg/kg, route oral. The conditions noted are these: plasma. The method in brief:
as §1

Data set [8] is described as follows: Oral bioavailability in dog at 5 mg/kg. In kind it is ADME, organism-based, Canis lupus familiaris. To be noted: in vivo. The method, boiled down:
as §1

A short description of data set [9]: Clearance in dog at 1 mg/kg, iv. In kind it is ADME, organism-based, Canis lupus familiaris. The arrangement: dose 1 mg/kg, route intravenous. The conditions noted are these: in vivo. The method, boiled down: as §1
Data set [10] is described as follows: Cmax in dog at 5 mg/kg, po. Type of data set: ADME, organism-based, Canis lupus familiaris. Details: dose 5 mg/kg, route oral. The conditions noted are these: in vivo. The method in brief: as §1
The nature of data set [11]: Half life in dog at 1 mg/kg, iv. Type of data set: ADME, organism-based, Canis lupus familiaris. Details: dose 1 mg/kg, route intravenous. To be noted: in vivo. The method, boiled down: as §1
A short description of data set [12]: Volume of distribution at steady state in dog at 1 mg/kg, iv. Type of data set: ADME, organism-based, Canis lupus familiaris. To be noted: in vivo, read-out: Vdss. The arrangement: dose 1 mg/kg, route intravenous. The method, boiled down:
as §1

Structures are written as SMILES.

As usually defined, the half-life is the time in which the quantity being followed falls by half. The Cmax is the peak of the concentration-time curve. By clearance is commonly meant the rate of elimination divided by the concentration. Higher therefore signals efficient removal. As usually defined, the AUC is the area under the concentration-time curve, a measure of exposure. A higher AUC goes with high exposure. Turning to `CC(C)CN1CCC([S@](=O)c2ccc(CNC(=O)c3cc4ccncc4o3)cc2)CC1`, the bioavailability in data set [1] came out at 31%. In data set [2], this compound showed a half-life of 0.93 h. The compound also showed a Cmax in [3] of 70 nM. This compound returned a clearance in data set [4] of 225 mL/min/kg. In addition, the Vd in data set [5] is 17 L/kg. Further, in [6], the AUC was 0.27 µM·h.

Consider `O=C(NCc1ccc(S(=O)(=O)c2cc(F)cc(F)c2)cn1)c1cc2ccncc2o1`, for which the results for the bioavailability in data set [1] and in [8] were 61% and 115%, respectively. Further, the half-life in data set [2] was 1 h; in [11], 4.7 h. Moreover, the AUC in [7] was found to be 33 µM·h; in data set [6], 3.3 µM·h. For the same compound, the Cmax in data set [3] is 1000 nM; in data set [10] it was 4700 nM. The clearance in data set [4] worked out at 40 mL/min/kg; in data set [9], 6.7 mL/min/kg. In addition, the results for the Vd in data set [5] and in [12] were 2 L/kg and 1.6 L/kg, respectively.

Consider `O=C(NCc1ccc([S@@](=O)c2cc(F)cc(F)c2)cn1)c1cc2ccncc2o1`, for which, in [1], the bioavailability was found to be 62%. The compound further gave a half-life in [2] of 0.6 h. The same compound registered a Cmax in [3] of 1000 nM. Also, the clearance in data set [4] stood at 105 mL/min/kg. For the same compound, the Vd in [5] is 3 L/kg. The same compound had an AUC in data set [6] of 1.2 µM·h.

For the compound `CC(C)n1cc(S(=O)(=O)c2ccc(CNC(=O)c3cc4ccncc4o3)nc2)cn1`, the results for the bioavailability in [1] and in data set [8] were 74% and 141%, respectively. The half-life was 2.3 h in data set [2] and 1.5 h in data set [11]. In addition, the AUC in data set [7] amounted to 28 µM·h; in data set [6], 3 µM·h. Moreover, the values for the Cmax in data set [3] and in data set [10] were 1500 nM and 8600 nM, respectively. In addition, the figures for the clearance in [4] and in data set [9] were 55 mL/min/kg and 9.8 mL/min/kg, respectively. For the same compound, the Vd in data set [5] amounted to 3.2 L/kg; in data set [12] it was 1 L/kg.
